Screens deposited in PubChem BioAssay by several laboratories.
hERG protect – hERG rescue from dofetilide block, primary screen, cell-based, CHO-hERG, FluxOR thallium flux, dofetilide IC70. Voltage-gated inwardly rectifying potassium channel KCNH2 (Homo sapiens), Q12809. dofetilide IC70 present. activation (rescue from dofetilide block), less the hit threshold, % at 10 µM. hit rate 0.51% among 310,000. AID 1511, 2009;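 active = activation above the mean of controls blocked by dofetilide plus 5 SD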;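 note: thallium influx through hERG after potassium depolarization seen as dye fluorescence rise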
KCC2 mod – KCC2 cotransporter modulators, thallium flux, primary screen, cell-based, HEK293 KCC2, FluoZin-2 fluorescence, MLSMR; KCC2 cells, thallium flux FluoZin-2 fluorescence; B-score of Tl+ flux slope (higher = more flux/activation; lower = inhibition) at 10 µM; hit rate 2.2% among 190,000; AID 1456, 2008;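 active = thallium flux slope and its plate-corrected score both differing from the plate sample mean at a set confidence after two filtering rounds, in either direction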;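 note: slope of fluorescence scaled to starting intensity during 10 to 20 s after thallium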
KCNK3 inh – human KCNK3 channel inhibitors, primary screen, CHO cells, FluxOR thallium flux, B-score | FluxOR fluorescence; active compounds read low | hit rate 0.84% among 340,000 | B-score at 10 µM;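 active = B-score under library mean minus 4 SD, starting fluorescence ratio at most library mean plus 5 SD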;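 note: more negative B-score means stronger inhibition of thallium flux through KCNK3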
KCNK9 inh – KCNK9 potassium channel inhibitors, primary screen, HEK293 cells, thallium flux; FluxOR thallium flux fluorescence; active compounds read low; B-score at 10 µM; hit rate 1.2% among 310,000; AID 488922, 2010;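 active = ratio B-score over 3 SD below the library mean, with starting fluorescence within 5 SD of its mean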;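 note: negative B-score means less thallium flux so channel inhibition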
KCNQ1 pot – potentiators or activators of KCNQ1 channel, primary screen, cell-based, thallium flux, high-throughput. Potassium voltage-gated channel subfamily KQT member 1 (Homo sapiens), P51787. CHO-K1 KCNQ1, thallium flux FluxOR fluorescence; active compounds read high. B-score at 10 µM. hit rate 0.35% among 310,000. AID 2648, 2010;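 active = fluorescence ratio B-score, a plate-corrected score, at least three library SD, with initial intensity B-score within 5 SD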
Target sequence (P51787 whole entry, looked up): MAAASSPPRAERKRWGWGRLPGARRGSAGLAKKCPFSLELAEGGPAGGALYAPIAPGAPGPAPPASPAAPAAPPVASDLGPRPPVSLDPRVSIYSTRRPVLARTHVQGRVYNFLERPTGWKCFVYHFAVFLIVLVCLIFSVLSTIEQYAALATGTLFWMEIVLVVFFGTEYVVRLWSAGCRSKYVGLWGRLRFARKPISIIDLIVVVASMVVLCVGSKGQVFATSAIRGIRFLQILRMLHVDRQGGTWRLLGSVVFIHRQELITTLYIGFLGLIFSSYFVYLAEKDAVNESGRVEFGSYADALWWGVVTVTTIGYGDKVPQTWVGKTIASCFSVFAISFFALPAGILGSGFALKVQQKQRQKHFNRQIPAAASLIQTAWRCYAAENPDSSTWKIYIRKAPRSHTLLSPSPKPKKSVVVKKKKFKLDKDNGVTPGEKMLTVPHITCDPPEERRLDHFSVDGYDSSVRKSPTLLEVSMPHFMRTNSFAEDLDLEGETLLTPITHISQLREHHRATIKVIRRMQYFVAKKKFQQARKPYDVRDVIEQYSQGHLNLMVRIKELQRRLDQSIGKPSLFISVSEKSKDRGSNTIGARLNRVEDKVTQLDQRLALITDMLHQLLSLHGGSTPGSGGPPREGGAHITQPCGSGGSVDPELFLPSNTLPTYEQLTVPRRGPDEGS
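Assay system: stable KCNQ1 CHO-K1 line; medium: assay buffer, equal DMSO in all wells; timing: 90 min dye loading and 20 min compound exposure, both at room temperature; technique: kinetic FluxOR thallium fluorescence, 10-s 1-Hz baseline, 110-s post-stimulus read; read-out basis: B score of baseline-normalized fluorescence ratio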
KCNQ1 block – inhibitors of human KCNQ1 channel, primary screen, cell-based, thallium flux, high-throughput; Potassium voltage-gated channel subfamily KQT member 1 (Homo sapiens), P51787; CHO-K1 KCNQ1, FluxOR thallium flux fluorescence; active compounds read high; hit rate 1.3% among 310,000; B-score at 10 µM;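 active = compounds whose thallium flux B-score, printed positive for inhibition, exceeds three library SD while starting fluorescence stays within three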;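 note: channel opened by potassium depolarization with thallium stimulus after 20 min compound exposure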
KCNK3 inh conf – retest of human KCNK3 channel inhibitors, confirmation, CHO cells, FluxOR thallium flux, triplicate. AID 651638, 2012. FluxOR fluorescence; 0% buffer, 100% carvedilol maximal block. ratio percent of control, % at 10 µM. hit rate 99% among 2,400. shares compounds with KCNK3 inh;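 active = ratio percent of control, averaged over triplicates, above buffer control mean plus 5 SD, cut at about 64% in these data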;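 note: ratio is the fluorescence rise from min to max over baseline after thallium stimulus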
KCNK3 uninduced – thallium flux inhibition in non-induced cells, primary screen, counter-screen for KCNK3 inhibitor project, cell-based, non-induced KCNK3 line, FluxOR thallium, triplicate. thallium flux ratio (lower = more inhibition) at 10 µM. hit rate 40% among 2,400. non-induced KCNK3 parental cells; active compounds read low. shares compounds with KCNK3 inh;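 active = thallium flux ratio, averaged over three wells, more than 5 SD below the buffer control mean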;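 note: host cells are CHO cells without KCNK3 induction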
A number is an active result; i = inactive; nt = no result shown. This is a sample that favours compounds with a hit; in the whole collection about 4.1% have one here.

SMILES	hERG protect	KCC2 mod	KCNK3 inh	KCNK9 inh	KCNQ1 pot	KCNQ1 block	KCNK3 inh conf	KCNK3 uninduced
Cc1cccc(C(=O)O/N=C(\c2ccccc2)c2cccnc2)c1	i	i	-8.89	i	i	i	102.3	i
O=C(Nc1nc(-c2ccccc2)cs1)C1c2ccccc2Oc2ccccc21	i	i	-8.77	-7.23	i	i	119.3	i
CN(C)c1ccc(/C=N/N2CCN(Cc3ccccc3Cl)CC2)cc1	i	nt	i	i	i	i	nt	nt
CN(C)c1ccc(/C=C/C(=O)c2cc(Cl)ccc2O)cc1	i	i	-13.3	i	i	i	106.3	i
Cc1ccc(C(=O)CSc2cc(C)nc(SCC(=O)c3ccccc3)n2)cc1	i	i	-9.02	i	i	i	112.3	i
c1ccc(CN(Cc2ccco2)C(c2ccncc2)c2nnnn2C2CCCC2)cc1 (stereo not drawn)	i	i	i	i	i	i	nt	nt
O=C(Nc1nc2ccccc2s1)Nc1ccc([N+](=O)[O-])cc1Cl	i	nt	nt	i	i	i	nt	nt
COC(=O)c1cc(NC(=O)c2cc(-c3ccccc3Cl)oc2C(F)(F)F)ccc1N1CCOCC1	i	i	-11.3	i	i	8	84.0	0.125
COc1ccc(OC)c(C2NC(=O)N(C)C(C)=C2C(=O)OCc2ccccc2)c1 (stereo not drawn)	i	nt	-9.28	i	i	i	140.7	0.105
CCOc1ccc(CN(C)CC(=O)Nc2cc(OC)c([N+](=O)[O-])cc2C)cc1	i	i	i	i	i	i	nt	nt
CCOC(=O)C(C)NC(=O)c1cn(-c2ccc(OC)cc2)c(=O)c2ccccc12 (stereo not drawn)	i	nt	i	i	i	i	nt	nt
COc1ccccc1-n1c(SCC(=O)Nc2ccccc2F)nc2[nH]ncc2c1=O	i	i	-9.58	i	i	i	114.0	i
C=CCOC(=O)C1=C(C)NC(=O)NC1c1cn(-c2ccccc2)nc1-c1cccs1 (stereo not drawn)	i	i	-9.22	i	i	i	119.7	0.153
COCCCNC(=O)c1ccccc1N(Cc1ccccc1)S(=O)(=O)c1ccccc1	i	nt	i	i	i	i	nt	nt
CCCCCc1ccc(OCCC[n+]2ccccc2)c(CCCCC)c1	i	i	i	i	i	i	nt	nt
C#CCN1C(C)=C(C(=O)OC)C(c2cccc([N+](=O)[O-])c2)C(C(=O)OCC)=C1C (stereo not drawn)	nt	nt	-12.1	nt	nt	nt	109.0	i
COc1ccc(C2/C=C\CN(Cc3ccncc3)CC(=O)N2Cc2ccc(F)cc2)cc1 (stereo not drawn)	i	i	i	i	i	i	nt	nt
CCOCCCNC(=O)/C(C#N)=C/c1ccc(Cl)c([N+](=O)[O-])c1	i	i	-9.07	i	i	i	122.3	0.121
COC(=O)C1=C(C)NC(C)=C(C(=O)OC)C1c1cn(-c2ccccc2)nc1-c1ccco1	i	i	-10	i	i	i	100	i
CCOC(=O)CN1NC2(CCC(C)CC2)NC1=S (stereo not drawn)	i	nt	i	i	i	i	nt	nt
CCOc1ccccc1CNC(c1ccccc1)c1ccccc1	i	nt	-10.3	i	i	i	67.0	0.157
COc1ccc(OC)c(-c2csc(NC(=O)C3=COCCO3)n2)c1	i	nt	-9.09	i	i	i	91.0	i
COc1ccccc1OCC(=O)N/N=C/c1c(O)ccc2ccccc12	i	nt	-10.2	-8.6	i	i	132.3	i
CCCc1cc(C(=O)Cc2ccc(C(=O)OCC)o2)c(O)cc1O	i	i	-11	-17	i	i	104	0.13
Cc1ccc(/C=C/c2nnc(-c3ccc(C)cc3)o2)cc1	i	i	i	i	i	i	nt	nt
SMILES	hERG protect	KCC2 mod	KCNK3 inh	KCNK9 inh	KCNQ1 pot	KCNQ1 block	KCNK3 inh conf	KCNK3 uninduced
O=C(CCCCn1c(=O)[nH]c2ccsc2c1=O)NCCc1ccccc1	i	i	i	i	i	i	nt	nt
Cc1cc(C(=O)CSc2n[nH]c(-c3ccccc3F)n2)c(C)n1Cc1cccs1	i	i	-10.2	i	i	i	91.7	i
Cc1ccc(NC(=O)c2cc(C(C)(C)C)nn2Cc2ccccc2)cc1	i	i	-16.2	i	i	i	147.7	i
CCN(CC)CCSc1nc(O)c(-c2ccccc2)c(=O)n1-c1ccccc1	i	i	i	i	i	i	nt	nt
C=C1SC(Nc2c(C)cc(C)cc2C)=NC12CCCCC2	i	i	i	i	i	i	nt	nt
Cc1cccc(N2CCN(C(=O)COc3ccc4ccc(=O)oc4c3)CC2)c1C	i	nt	i	i	i	i	nt	nt
CCCC(=O)c1c[nH]c(C(=O)NCCc2ccccn2)c1	i	i	-10.8	i	i	i	70.0	i
Cn1c(CSc2ccccc2)c(C#N)c2ccccc21	i	i	-10.9	i	i	i	105.0	0.159
COc1ccc(OC)c(NC(=O)c2sc3ncnc(N4CCN(c5ccccn5)CC4)c3c2C)c1	i	nt	-9.13	i	i	i	104.3	i
COc1ccc(Cl)cc1NS(=O)(=O)c1cccc(C(=O)NCCCN2CCCC2=O)c1	i	nt	i	i	i	i	nt	nt
CCN(CC(=O)Nc1ccc(NC(C)=O)cc1)C(=O)c1ccc(N2C(=O)c3ccccc3C2=O)cc1	nt	nt	i	nt	nt	nt	nt	nt
COc1ccccc1C(=O)Nc1ccnn1C1CCN(C/C=C/c2ccc(F)cc2)CC1	i	nt	i	i	i	i	nt	nt
CCOc1ccc(-c2cc(N3C(=O)Nc4ccccc4N3O)n[nH]2)cc1	i	i	i	i	i	i	nt	nt
CCN1C(=O)[C@H]2[C@@H](c3ccc(C)cc3)N3C(=O)N(c4cccc(Br)c4)C(=O)[C@@]3(CC(C)C)[C@H]2C1=O	i	nt	i	i	i	i	nt	nt
CCOC(=O)C1(C(=O)OCC)CCN(S(=O)(=O)c2ccccc2)CC1	nt	nt	i	nt	nt	nt	nt	nt
Cc1ccc(C(=O)O/N=C/c2ccc(N(C)C)cc2)cc1	i	i	i	i	i	i	nt	nt
COc1ccc(-c2ccc3c(c2)S(=O)(=O)c2cccc(C(=O)N4CCN(C5CCCCC5)CC4)c2C3=O)cc1OC	nt	nt	i	nt	nt	nt	nt	nt
O=C(NCCc1ccccc1)C1CCCN(C(=O)Nc2ccc(F)cc2)C1 (stereo not drawn)	i	nt	i	i	i	i	nt	nt
